High-throughput results (PubChem BioAssay)
Compounds with a hit are over-represented: about 2.4% of the library has one in this group of screens.
Calb FLC: C. albicans growth inhibition with fluconazole, primary screen, CaCi-2 strain, Alamar Blue fluorescence. AID 1979, 2009. growth inhibition, % (no concentration beside the values). actives 0.57% (n = 300,000). C. albicans CaCi-2 (fluconazole-resistant clinical isolate) + fluconazole, 48 h;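 active = growth inhibition above about 58% in most replicates, limit read from the data, passing the limit was not always enough; inconclusive = exactly half the replicates above a set limit; inactive = most replicates below a set limit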;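 also: all wells also contain fluconazole at 8 µg/ml as a sub-toxic cotreatment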
SR-BI DiI-HDL act: activators of SR-BI mediated DiI-HDL uptake, primary screen, ldlA[mSR-BI] CHO cells, DiI fluorescence; actives 0.096% (n = 320,000); 3 h; 100 = double the neutral-control signal; activation, % at 12.5 µM;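 active = mean replicate activation of at least 60% and every replicate at or above 60%; inconclusive = mean or all-replicate condition met, but not both; inactive = mean below 60% and not all replicates reaching 60%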
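system = CHO ldlA[mSR-BI] cells, LDL receptor-null, SR-BI overexpressing | medium = Ham's F12 with 0.5% BSA, HEPES 25 mM, pH 7.4 | probe or stimulus = DiI-HDL 10 µg/mL | compound dosing = single-point compound dose | incubation = compound exposure 3 h, 37 °C | technique = DiI fluorescence, bottom read | read-out = cell-associated DiI fluorescence as measure of HDL uptake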
MIN6 prolif: inducers of MIN6 beta-cell proliferation, primary screen, ATP luminescence, uHTS. MIN6 cells proliferation, ATPlite luminescence, 48 h; cells starved in 0.2% serum; 100% = growth in 10% serum. proliferation, % at 10 µM. actives 0.29% (n = 330,000). AID 2380, 2010;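 active = compounds whose signal lies at least 3.5 SD above the mean of all wells on their plate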
Ins promoter up: insulin promoter activators in MIN6 cells, imaging, high-content screening, mouse beta cells; MIN6 insulin promoter-GFP reporter; stronger effect = higher value; z-score at 5 µM; actives 0.3% (n = 190,000); AID 1625, 2009;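 active = z-score above 3 at 5 µM with at least 500 cells counted in the well; inconclusive = wells under 500 cells, flagged as cytotoxic or low count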
SR-BI DiI inh: inhibitors of SR-BI mediated HDL lipid uptake, primary screen, ldlA[mSR-BI] cells, fluorescence, single point. inhibition, % at 12.5 µM. Scavenger receptor class B member 1 (Mus musculus), Q61009. ldlA[mSR-BI] CHO cells, DiI-HDL uptake fluorescence, 3 h. actives 0.96% (n = 320,000). AID 488896, 2010;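 active = mean replicate inhibition of at least 70% and a set share of replicates each scoring 70 or more; inconclusive = meets just one of the two criteria; inactive = fails both criteria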
Target sequence (Q61009 whole entry, looked up): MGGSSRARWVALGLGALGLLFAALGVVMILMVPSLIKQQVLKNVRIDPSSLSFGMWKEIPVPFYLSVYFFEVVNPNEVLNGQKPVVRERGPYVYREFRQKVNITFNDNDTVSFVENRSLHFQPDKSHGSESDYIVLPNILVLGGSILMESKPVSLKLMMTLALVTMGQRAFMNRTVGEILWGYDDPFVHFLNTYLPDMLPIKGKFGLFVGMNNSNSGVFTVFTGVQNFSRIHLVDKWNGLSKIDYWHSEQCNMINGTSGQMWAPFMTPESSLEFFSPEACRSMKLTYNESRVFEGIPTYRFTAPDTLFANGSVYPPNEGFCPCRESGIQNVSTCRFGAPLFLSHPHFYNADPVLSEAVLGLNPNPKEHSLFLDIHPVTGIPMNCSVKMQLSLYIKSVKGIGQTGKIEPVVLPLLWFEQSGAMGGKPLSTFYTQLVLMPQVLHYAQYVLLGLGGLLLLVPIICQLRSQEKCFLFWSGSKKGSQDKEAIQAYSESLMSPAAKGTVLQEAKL
HTR2A ag: mouse Htr2a agonists via beta-arrestin recruitment, primary screen, cell-based, luminescence; 5-hydroxytryptamine receptor 2A (Mus musculus), P35363; CHO-K1 mHTR2A beta-arrestin complementation; percent of 30 µM serotonin response; activation, % at 7.6 µM; actives 0.66% (n = 360,000);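 active = activation above a run cutoff, the mean activation of all tested compounds plus 3 SD, cut at about 14% in these data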
DiI quench: quenches DiI-HDL fluorescence, an SR-BI assay artifact; actives 20% (n = 470); shares compounds with SR-BI DiI inh; AC50, µM (series often up to 35 µM); cell-free DiI-HDL fluorescence quenching, 30 min;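 active = quenching, a falling signal, with AC50 below a set limit tied to the top valid dose, actives reach about 32 µM in these data; inconclusive = no clear call, values can overlap the other calls; inactive = rising signal, and the rest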
A number is an active result; - = inactive; ? = inconclusive; . = no result shown.

SMILES	Calb FLC	SR-BI DiI-HDL act	MIN6 prolif	Ins promoter up	SR-BI DiI inh	HTR2A ag	DiI quench
COC(=O)[C@]1(C)N[C@H](c2ccc(SC3CCCCC3)c(OC)c2)[C@@H]2C(=O)N(C)C(=O)[C@@H]21	-	-	-	.	-	-	.
Cc1ccc(N2C(=O)C(Cl)=C(N3CCN(C)CC3)C2=O)c(C)c1	-	-	-	.	-	-	.
CCOc1ccc(NC(=O)CN2CCN(CC(=O)Nc3ccc(C(=O)OC)cc3)CC2)cc1	-	-	-	-	80.8	-	-
COCCCNc1nc2c(-c3cccc(C)c3)nnn2c2ccccc12	-	-	-	-	103.1	-	-
COc1ccc(OC)c(CCNC(=O)c2ccc3c(c2)N(Cc2ccc(F)cc2)CCS3)c1	-	-	-	.	81.8	-	-
Cc1ccc(CN2CCSc3ccc(C(=O)NCCCN4CCN(C)CC4)cc32)cc1	-	-	-	.	-	-	.
Cc1ccc(S(=O)(=O)NCc2ccc(C(=O)NCCc3ccc(S(N)(=O)=O)cc3)cc2)cc1	-	-	-	.	92.3	-	-
Cc1nn(C)c(C)c1S(=O)(=O)N(CC(=O)Nc1ccccn1)c1ccc(C(C)C)cc1	-	-	-	-	-	-	.
CC(C)CN(C(=O)COC(=O)C12CC3CC(CC(O)(C3)C1)C2)C1CCS(=O)(=O)C1 (stereo not given)	-	-	-	-	-	-	-
Cc1ccc(-n2nc(C)c3c(C(=O)OCC(=O)N(C)C4CCS(=O)(=O)C4)cc(-c4ccccc4)nc32)cc1 (stereo not given)	-	-	-	-	?	-	?
Cc1ccc(C2CC2C(=O)NNC(=S)Nc2cccc(C)c2)cc1 (stereo not given)	?	-	-	-	-	-	.
O=C1c2cccc3cccc(c23)C(=O)N1Cc1ccccn1	.	.	.	.	.	-	.
CN1CCc2ccc(NC(=O)c3ccc(C(F)(F)F)cc3)cc2C1	-	-	-	.	82.4	-	-
Cc1cc(NC(=O)c2ccc(F)cc2)n(-c2ccccc2)n1	-	-	-	.	-	-	.
CCCC(=O)Nc1ccc(Cl)c(NC(=O)c2cccc(OC)c2)c1	-	-	-	-	77.8	-	-
NC(=O)COC(=O)c1ccc2noc(-c3ccccc3)c2c1	-	-	-	.	-	-	.
COc1cccc(-c2ncc3ccccc3c2COC(=O)c2ccco2)c1	.	-	-	.	-	-	.
COc1ccc(CCNC(=O)c2ccc3c(c2)N(Cc2ccc(F)cc2)CCS3)c(OC)c1	-	-	-	.	82.0	-	-
COc1ccc(N(CC(=O)NCc2cccs2)S(=O)(=O)c2cccc(C)c2)cc1	.	-	-	.	-	-	.
CCCCn1nc2cc(C(=O)NC3CCCc4ccccc43)ccc2c1OCC (stereo not given)	-	-	-	-	79.5	-	-
Cc1ccc(-c2nn(-c3ccccc3)cc2/C=C/C(=O)OCC(=O)NC2CC2)o1	-	-	-	-	72.4	-	-
CCCCCCCCn1ccc(=N)cc1	-	-	-	-	-	-	.
COC(=O)CCC(C)C1CCC2C3C(OC(C)=O)CC4CC(O)CCC4(C)C3CC(O)C12C (stereo not given)	.	.	.	.	.	-	.
COc1ccc(CNC(=O)c2ccc(CNc3c(NC4CCCCC4)c(=O)c3=O)cc2)cc1	-	-	-	-	-	-	.
COc1ccc(C2/C=C\CN(S(=O)(=O)c3ccc4ccccc4c3)CC(=O)N2Cc2ccc(F)cc2)cc1 (stereo not given)	-	-	-	-	-	-	-
SMILES	Calb FLC	SR-BI DiI-HDL act	MIN6 prolif	Ins promoter up	SR-BI DiI inh	HTR2A ag	DiI quench
CC(C)c1c(C(=O)N/N=C/c2ccoc2)nnn1-c1nonc1N	-	-	-	.	-	-	.
COCCCN(C(=O)c1ccco1)c1nc(-c2ccc(OC)cc2)cs1	-	-	-	.	110.8	-	-
Cc1ccccc1-c1cc(C(=O)NCc2cccc(Br)c2)nn1CC1CC(c2cccc([N+](=O)[O-])c2)=NO1 (stereo not given)	.	-	-	.	-	-	-
CCN1CCN(c2nc(C)nc3c2sc(=S)n3C)CC1	.	-	-	.	-	-	.
CCn1nnnc1SCC(=O)N1c2ccccc2Sc2ccccc21	-	-	-	.	-	-	.
CCSCC1COC(c2cccn2Cc2ccc(C)cc2)=N1 (stereo not given)	-	-	-	-	?	-	-
COc1ccc(CCNC(=O)c2ccc3c(c2)N(Cc2ccc(C)cc2)CCS3)cc1OC	-	-	-	.	75.3	-	-
Cc1cc(C)c2c(c1)NC(c1cc3c(cc1Br)OCO3)C1CC=CC21 (stereo not given)	-	-	.	-	?	-	-
COC(=O)CNC(=O)COC(=O)/C=C/c1cccs1	?	.	-	-	.	-	.
COc1ccc(-c2csc(NCCc3nc4cc(Cl)c(N5CCCCC5)cc4n3CCOCCO)n2)cc1	-	-	-	.	83.0	-	13µM
COc1ccc(NC(=O)Nc2nnc(-c3ccccc3SCc3ccccc3)s2)cc1	-	-	-	-	101.4	-	3.23µM
COc1cccc2c1cc1c(=O)n(CC(=O)N3CCN(c4cccc(C)c4C)CC3)nc(C)n12	.	-	.	.	-	-	-
C=CCOC(=O)Nc1ccc(Cl)cc1NC(=O)OCC=C	-	-	-	-	-	-	.
CCc1nc2c(sc3nc(N4CCOCC4)c4c(c32)CC(C)(C)OC4)c(=O)o1	.	.	.	-	.	.	.
CC(C)(C)OC(=O)N1CSC[C@H]1C(=O)NC[C@H](CC(=O)O)c1ccc(Cl)cc1	-	-	-	.	78.2	-	-
O=C(O)c1cc(N2C(=O)C=CC2=O)cc(N2C(=O)C=CC2=O)c1	.	-	.	.	-	-	-
FC(F)(F)c1ccccc1/C=N/n1c(COc2ccccc2)n[nH]c1=S	-	-	-	.	-	-	.
CSc1nc(N)nc(SCC(=O)C(C)(C)C)c1C#N	-	-	-	-	-	-	.
COc1ccc(OC)c2[nH]c(C(=O)N3CCC(C(=O)O)CC3)cc12	-	-	-	.	74.7	-	-
O=C(Nc1ccccc1)NC1CC2CCC(C1)N2Cc1nnnn1Cc1ccc2c(c1)OCO2 (stereo not given)	-	-	-	-	?	-	-
O=C(Nc1ccc(OC(F)(F)C(F)F)c(NC(=O)c2ccc(F)cc2)c1)c1ccc(F)cc1	-	-	-	.	-	-	.
